# Results taken from ChEMBL document CHEMBL3352510, “Anti-Inflammatory Spirostanol and Furostanol Saponins from Solanum macaonense” (J Nat Prod, 2014).
# The source made the active and inactive calls. The calls are words filed in the database; no cut-off is given here.
# How the values were obtained:
# Neutrophil [1] = test: Inhibition of FMLP/CB-stimulated superoxide production in human neutrophils preincubated for 5 mins before FMLP/CB treatment by spectrophotometry; format: functional, cell-based
# Method in brief: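 Neutrophils equilibrated with ferricytochrome c (0.5 mg/mL) and 1 mM Ca2+ at 37 °C for 2 min, treated with compound for 5 min, primed with cytochalasin B (1 μg/mL) for 3 min, then stimulated with FMLP 100 nM for 10 min. IC50 given as mean ± SEM, n = 3 or 4. Diphenyleneiodonium as positive control.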
# [2] = Cytotoxicity against human neutrophils assessed as reduction in cell viability up to 10 uM by LDH release assay; format: cell-based; settings: neutrophil
# Method in brief: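 Neutrophils held in Ca2+-free HBSS, pH 7.4, at 4 °C before use. Compounds tested up to 10 μM. Membrane damage scored as LDH in cell-free medium, expressed as a percentage of total LDH release.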
# Neutrophil [3] = test: Inhibition of FMLP/CB-stimulated elastase release in human neutrophils preincubated for 5 mins before FMLP/CB treatment using MeO-Suc-Ala-Ala-Pro-Val-pnitroanilide by spectrophotometry; format: functional, cell-based
# Method in brief: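 Neutrophils, after hypotonic lysis of erythrocytes, kept in Ca2+-free HBSS pH 7.4. Equilibrated 2 min at 37 °C with MeO-Suc-Ala-Ala-Pro-Val-p-nitroanilide (100 μM), given compound for 5 min, then activated with FMLP 100 nM plus cytochalasin B 0.5 μg/mL. Absorbance at 405 nm tracked continuously and expressed as percent of drug-free activated control. IC50 reported as mean ± SEM, n = 3 or 4. Sivelestat as positive control.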
# RBL-2H3 = test: Anti-inflammatory activity in rat RBL2H3 cells assessed as inhibition of beta-hexosaminidase release at 1 to 64 uM after 48 hrs by degranulation assay relative to control; format: functional, cell-based
# Method in brief: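 RBL-2H3 cells grown in DMEM/F12 with 10% FBS, seeded at 10^4 cells/well, exposed to compound (0, 1, 4, 16, 64 μM) for 48 h. Sensitized overnight with anti-DNP IgE ([…]), washed in Tyrode's buffer, then challenged with DNP-BSA (0.1 μg/mL) for 1 h. Reaction stopped on ice. Supernatant incubated 1 h with p-nitrophenyl-N-acetyl-D-glucosaminide (0.1 M, citrate buffer), stopped with bicarbonate, read at 405 nm. Release % = (sample − background)/(total lysate − background) × 100. Dexamethasone 100 nM as positive control.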
# [4] = Cytotoxicity against rat RBL2H3 cells assessed as reduction in cell viability by MTT assay; format: cell-based; settings: rbl-2h3
# Method in brief: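 Viability of RBL-2H3 cells by MTT, run alongside the degranulation assay. Cells cultured in DMEM/F12 with 10% FBS and exposed to compound at 0–64 μM.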
# [5] = Antidegranulation activity in rat RBL2H3 cells assessed as inhibition of DNP-BSA-stimulated beta-hexosaminidase release
IC50 (Neutrophil [1]) [µM],IC50 (Neutrophil [3]) [µM],Compound,other results
> 10,–,C[C@@H]1CC[C@@]2(OC1)O[C@H]1C[C@H]3[C@@H]4C[C@H](O[C@@H]5O[C@H](CO)[C@@H](O)[C@H](O)[C@H]5O)[C@H]5C[C@@H](O)CC[C@]5(C)[C@H]4CC[C@]3(C)[C@H]1[C@@H]2C,–
7.6,4.4,C[C@@H]1CC[C@@]2(OC1)O[C@H]1C[C@H]3[C@@H]4C[C@H](O[C@@H]5OC[C@@H](O)[C@H](O)[C@H]5O)[C@H]5C[C@@H](O)CC[C@]5(C)[C@H]4CC[C@]3(C)[C@H]1[C@@H]2C,Activity [2]: Non-toxic
> 10,4.2,C[C@@H]1CC[C@@]2(OC1)O[C@H]1C[C@H]3[C@@H]4C[C@H](O[C@@H]5OC[C@@H](O)[C@H](O[C@@H]6OC[C@@H](O)[C@H](O)[C@H]6O)[C@H]5O)[C@H]5C[C@@H](O)CC[C@]5(C)[C@H]4CC[C@]3(C)[C@H]1[C@@H]2C,Activity [2]: Non-toxic; Activity (RBL-2H3): inactive; Activity [4]: Active
> 10,–,CO[C@]1(CC[C@@H](C)CO[C@@H]2O[C@H](CO)[C@@H](O)[C@H](O)[C@H]2O)O[C@H]2C[C@H]3[C@@H]4C[C@H](O[C@@H]5O[C@H](C)[C@@H](O)[C@H](O[C@@H]6OC[C@@H](O)[C@H](O)[C@H]6O)[C@H]5O)[C@H]5C[C@@H](O)CC[C@]5(C)[C@H]4CC[C@]3(C)[C@H]2[C@@H]1C,–
> 10,–,C[C@H](CC[C@@]1(O)O[C@H]2C[C@H]3[C@@H]4C[C@H](O[C@@H]5O[C@H](C)[C@@H](O)[C@H](O)[C@H]5O)[C@H]5C[C@@H](O[C@@H]6O[C@H](CO)[C@@H](O)[C@H](O)[C@H]6O)CC[C@]5(C)[C@H]4CC[C@]3(C)[C@H]2[C@@H]1C)CO[C@@H]1O[C@H](CO)[C@@H](O)[C@H](O)[C@H]1O,–
> 10,–,CC1=C(CC[C@@H](C)CO[C@@H]2O[C@H](CO)[C@@H](O)[C@H](O)[C@H]2O)O[C@H]2C[C@H]3[C@@H]4C[C@H](O[C@@H]5O[C@H](C)[C@@H](O)[C@H](O[C@@H]6OC[C@@H](O)[C@H](O)[C@H]6O)[C@H]5O)[C@H]5C[C@@H](O)CC[C@]5(C)[C@H]4CC[C@]3(C)[C@@H]12,–
4,1,C[C@@H]1CC[C@@]2(OC1)O[C@H]1C[C@H]3[C@@H]4C[C@H](O[C@@H]5O[C@H](C)[C@@H](O)[C@H](O[C@@H]6OC[C@@H](O)[C@H](O)[C@H]6O)[C@H]5O)[C@H]5C[C@@H](O)CC[C@]5(C)[C@H]4CC[C@]3(C)[C@H]1[C@@H]2C,–
> 10,–,CO[C@]1(CC[C@@H](C)CO[C@@H]2O[C@H](CO)[C@@H](O)[C@H](O)[C@H]2O)O[C@H]2C[C@H]3[C@@H]4C[C@H](O[C@@H]5O[C@H](C)[C@@H](O)[C@H](O[C@@H]6OC[C@@H](O)[C@H](O)[C@H]6O)[C@H]5O)[C@H]5CC(=O)CC[C@]5(C)[C@H]4CC[C@]3(C)[C@H]2[C@@H]1C,–
> 10,–,CO[C@]1(CC[C@@H](C)CO[C@@H]2O[C@H](CO)[C@@H](O)[C@H](O)[C@H]2O)O[C@H]2C[C@H]3[C@@H]4C[C@H](O[C@@H]5OC[C@@H](O)[C@H](O[C@@H]6OC[C@@H](O)[C@H](O)[C@H]6O)[C@H]5O)[C@H]5C[C@@H](O)CC[C@]5(C)[C@H]4CC[C@]3(C)[C@H]2[C@@H]1C,–
> 10,–,C[C@H](CC[C@@]1(O)O[C@H]2C[C@H]3[C@@H]4C[C@H](O)[C@H]5C[C@@H](O[C@@H]6O[C@H](CO)[C@@H](O)[C@H](O)[C@H]6O)CC[C@]5(C)[C@H]4CC[C@]3(C)[C@H]2[C@@H]1C)CO[C@@H]1O[C@H](CO)[C@@H](O)[C@H](O)[C@H]1O,–
> 10,–,C[C@H](CC[C@@]1(O)O[C@H]2C[C@H]3[C@@H]4C[C@H](O)[C@H]5C[C@@H](O[C@@H]6O[C@H](CO)[C@@H](O)[C@H](O)[C@H]6O[C@@H]6O[C@@H](C)[C@H](O)[C@@H](O)[C@H]6O)CC[C@]5(C)[C@H]4CC[C@]3(C)[C@H]2[C@@H]1C)CO[C@@H]1O[C@H](CO)[C@@H](O)[C@H](O)[C@H]1O,–
> 10,3.2,C[C@@H]1CC[C@@]2(OC1)O[C@H]1C[C@H]3[C@@H]4C[C@H](O[C@@H]5O[C@H](C)[C@@H](O)[C@H](O[C@@H]6OC[C@@H](O)[C@H](O)[C@H]6O)[C@H]5O)[C@H]5CC(=O)CC[C@]5(C)[C@H]4CC[C@]3(C)[C@H]1[C@@H]2C,Activity [2]: Non-toxic; Activity (RBL-2H3): inactive; inhibition of degranulation [5]: > 90%
> 10,–,C[C@H]1CO[C@@]2(O[C@H]3C[C@H]4[C@@H]5C[C@H](O[C@@H]6O[C@H](C)[C@@H](O)[C@H](O[C@@H]7OC[C@@H](O)[C@H](O)[C@H]7O)[C@H]6O)[C@H]6C[C@@H](O)CC[C@]6(C)[C@H]5CC[C@]4(C)[C@H]3[C@@H]2C)[C@@H](O)C1,–
> 10,–,C[C@@H]1CC[C@@]2(OC1)O[C@H]1C[C@H]3[C@@H]4C[C@H](O[C@@H]5O[C@H](C)[C@@H](O)[C@H](O)[C@H]5O)[C@H]5C[C@@H](O[C@@H]6O[C@H](CO)[C@@H](O)[C@H](O)[C@H]6O)CC[C@]5(C)[C@H]4CC[C@]3(C)[C@H]1[C@@H]2C,–
> 10,–,CC1=C(C(O)C[C@@H](C)CO[C@@H]2O[C@H](CO)[C@@H](O)[C@H](O)[C@H]2O)O[C@H]2C[C@H]3[C@@H]4C[C@H](O[C@@H]5O[C@H](C)[C@@H](O)[C@H](O[C@@H]6OC[C@@H](O)[C@H](O)[C@H]6O)[C@H]5O)[C@H]5C[C@@H](O)CC[C@]5(C)[C@H]4CC[C@]3(C)[C@@H]12 (stereo partly specified),–
> 10,–,C[C@H](CC[C@@]1(O)O[C@H]2C[C@H]3[C@@H]4C[C@H](O[C@@H]5O[C@H](C)[C@@H](O)[C@H](O[C@@H]6OC[C@@H](O)[C@H](O)[C@H]6O)[C@H]5O)[C@H]5C[C@@H](O)CC[C@]5(C)[C@H]4CC[C@]3(C)[C@H]2[C@@H]1C)CO[C@@H]1O[C@H](CO)[C@@H](O)[C@H](O)[C@H]1O,–
> 10,–,C[C@H](C/C=C1/O[C@H]2C[C@H]3[C@@H]4C[C@H](O[C@@H]5O[C@H](C)[C@@H](O)[C@H](O[C@@H]6OC[C@@H](O)[C@H](O)[C@H]6O)[C@H]5O)[C@H]5C[C@@H](O)CC[C@]5(C)[C@H]4CC[C@]3(C)[C@H]2[C@@]1(C)O)CO[C@@H]1O[C@H](CO)[C@@H](O)[C@H](O)[C@H]1O,–
–,50,CC(C)(C)C(=O)Oc1ccc(S(=O)(=O)Nc2ccccc2C(=O)NCC(=O)O)cc1 [SIVELESTAT],–

Compound,IC50 (Neutrophil [1]) [µM],IC50 (Neutrophil [3]) [µM],other results
C[C@@H]1CC[C@@]2(OC1)O[C@H]1C[C@H]3[C@@H]4C[C@H](O)[C@H]5C[C@@H](O)CC[C@]5(C)[C@H]4CC[C@]3(C)[C@H]1[C@@H]2C [CHLOROGENIN],6.1,> 10,–
C[C@@H]1CC[C@@]2(OC1)O[C@H]1C[C@H]3[C@@H]4C[C@H](O[C@@H]5O[C@H](C)[C@@H](O)[C@H](O)[C@H]5O)[C@H]5C[C@@H](O)CC[C@]5(C)[C@H]4CC[C@]3(C)[C@H]1[C@@H]2C,7,3.7,Activity [2]: Non-toxic
C[C@@H]1CC[C@@]2(OC1)O[C@H]1C[C@H]3[C@@H]4C[C@H](O)[C@H]5C[C@@H](O[C@@H]6O[C@H](CO)[C@@H](O[C@H]7O[C@@H](C)[C@H](O)[C@@H](O)[C@H]7O)[C@H](O)[C@H]6O[C@H]6O[C@@H](C)[C@H](O)[C@@H](O)[C@H]6O)CC[C@]5(C)[C@H]4CC[C@]3(C)[C@H]1[C@@H]2C,> 10,–,–
c1ccc2c(c1)[I+]c1ccccc1-2 [DIPHENYLENEIODONIUM],0.8,–,–
